In the library only some 3.5% were active in any assay of this set; here they are far more common.
HIV Env fusion: inhibitors of HIV-1 Env-driven cell-cell fusion, primary screen, HeLa-JRFL effector, CEM21 target cells, luciferase; 360,000 compounds, 1.1% hits; AID 651610, 2012; inhibition, % at 12.3 µM;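 active = mean replicate inhibition score of at least 50 and every replicate individually at or above 50; inconclusive = only one of the two criteria met; inactive = mean below 50 and not all replicates reaching 50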;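 note: 0% = plate neutral controls and 100% = maraviroc near 300 nM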
Cneo AK release: Cryptococcus neoformans cell lysis inducers, primary screen, AK release luminescence, single concentration. C. neoformans lysis, adenylate kinase release luminescence, 4 h; normalised: neutral wells 0, clomiphene wells 100. lysis activity, % at 15 µM. 360,000 compounds, 0.2% hits;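 active = mean lysis activity across replicates of at least 80%, whatever share of replicates individually reach that level; inactive = mean lysis activity below 80%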
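Material: C. neoformans cells; Schedule: 4 h static compound exposure, 37 °C, read 1 h post-reagent; Measured by: adenylate kinase release luminescence; Read-out: signal increase indicating cell lysis; Controls: Clomiphene as positive lysis control.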
esBAF inh: Bmi1 luciferase reporter increase in mESCs, primary screen, esBAF inhibitor project, mouse ES cells, Bmi1 luciferase knock-in, single point. AID 602393, 2012. 350,000 compounds, 2% hits. reporter increase, % at 12.5 µM. 24 h; 100% = twice the neutral-well signal; in the data active = activation above about 40%; inconclusive = no clear call, values can overlap the other calls;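 note: 0% = median of the plate's neutral control wells and 100% = double that signal; a rise in the Bmi1 reporter signal indicates esBAF inhibition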
ERAP1 inh: human ERAP1 aminopeptidase inhibitors, primary screen, biochemical, single point, plate reader. Endoplasmic reticulum aminopeptidase 1 (Homo sapiens), Q9NZ08. recombinant ERAP1, Leu-AMC fluorescence, 60 min. inhibition, % at 10.7 µM. 340,000 compounds, 0.15% hits. AID 652197, 2013;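 active = mean replicate inhibition of at least 30%, or all replicates individually reaching that 30% level; inactive = mean below 30% and not every replicate reaching it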;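 note: 0% = neutral control wells and 100% = L-leucinethiol positive control wells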
Target sequence (Q9NZ08 whole entry, looked up): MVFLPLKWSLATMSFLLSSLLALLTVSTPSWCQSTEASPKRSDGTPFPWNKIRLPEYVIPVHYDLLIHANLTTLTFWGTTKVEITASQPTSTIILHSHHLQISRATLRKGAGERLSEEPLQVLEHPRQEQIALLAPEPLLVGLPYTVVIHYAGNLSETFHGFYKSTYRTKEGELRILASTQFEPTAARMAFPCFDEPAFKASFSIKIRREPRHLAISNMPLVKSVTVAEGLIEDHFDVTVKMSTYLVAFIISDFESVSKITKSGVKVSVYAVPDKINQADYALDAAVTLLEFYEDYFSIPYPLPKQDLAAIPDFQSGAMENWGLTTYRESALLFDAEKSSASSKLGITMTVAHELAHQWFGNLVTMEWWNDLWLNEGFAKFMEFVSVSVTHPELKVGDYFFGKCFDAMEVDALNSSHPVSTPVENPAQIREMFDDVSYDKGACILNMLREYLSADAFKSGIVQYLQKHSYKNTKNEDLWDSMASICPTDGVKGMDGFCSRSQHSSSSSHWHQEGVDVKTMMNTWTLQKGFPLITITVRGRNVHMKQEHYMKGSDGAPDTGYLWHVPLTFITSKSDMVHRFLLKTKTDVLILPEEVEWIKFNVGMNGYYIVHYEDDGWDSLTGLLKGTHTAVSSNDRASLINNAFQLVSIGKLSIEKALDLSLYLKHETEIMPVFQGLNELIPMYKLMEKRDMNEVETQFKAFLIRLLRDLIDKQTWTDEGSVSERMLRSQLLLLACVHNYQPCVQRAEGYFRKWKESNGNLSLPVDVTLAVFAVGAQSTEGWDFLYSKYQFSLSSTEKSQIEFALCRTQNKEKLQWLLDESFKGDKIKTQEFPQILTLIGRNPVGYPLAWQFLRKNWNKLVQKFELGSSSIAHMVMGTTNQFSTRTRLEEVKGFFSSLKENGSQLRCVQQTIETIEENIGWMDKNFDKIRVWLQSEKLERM
Wnt bcat act: Wnt/beta-catenin pathway activators, primary screen, cell-based, plate reader, single point; Wnt/beta-catenin reporter cell assay, activator; activation, % at 9.35 µM; 300,000 compounds, 1.2% hits; in the data active = activation above about 30%, passing the limit was not always enough; inconclusive = no clear call, values can overlap the other calls;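 note: 0% = neutral control wells and 100% = positive control wells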
MITF act: activators of MITF-driven TRPM1 promoter reporter, primary screen, cell-based, SK-MEL-5, luciferase, single point | SK-MEL-5 TRPM1-promoter luciferase, 24 h; % of positive control, neutral wells = 0 | activation, % at 12.5 µM | 300,000 compounds, 0.75% hits | AID 588334, 2011;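 active = mean activation of at least 80% with every replicate also reaching 80%; inconclusive = mean reaches 80% but some replicate falls short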;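 note: 0% = neutral control wells and 100% = parthenolide positive control wells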
* marks the source's active call; other numbers are inactive results; i = inactive; u = inconclusive; x = no result shown; ! = a repeat was not active; [ ] = dose if it differs, or a comment.

SMILES	HIV Env fusion	Cneo AK release	esBAF inh	ERAP1 inh	Wnt bcat act	MITF act
COc1ccc(-c2csc(Nc3cc(C)ccn3)n2)cc1OC	-44	3	43*	5	11	75
COc1cc(NC(=O)c2cc3ccccc3o2)ccc1NC(=O)c1ccco1	18	2	11	-2	2	4
Cc1ccccc1S(=O)(=O)N[C@@H]1CC[C@@H](CCn2cc(-c3ccc(F)cc3)nn2)O[C@@H]1CO	16[16.7 µM]	-2	4	-1	x	x
C[C@]12C(=O)N(c3cccc(Cl)c3)C(=O)N1[C@@H]1c3ccccc3OC[C@@H]1[C@H]2c1ccccc1	56*	1	1	1	-7	-2
COc1ccc(CN(C)C[C@H]2Oc3ccc(NS(=O)(=O)c4cccs4)cc3CC(=O)N([C@@H](C)CO)C[C@@H]2C)cc1	-10[16.7 µM]	x	3	-6	x	x
COc1ccccc1OCc1cc(C(=O)N2CCN(C)C(c3ccccc3)C2)no1 (centres undefined)	x	0	x	-3	41*	26
CC(=O)Nc1cccc2c1Cc1ccccc1-2	x	-5	51*	x	x	x
COc1cccc(N/C=C/C(=O)c2ccc(Cl)cc2)c1	x	-8	22	1	16	29
COc1c(O)cc2oc(-c3ccc(O)cc3)cc(=O)c2c1O	-485	-4	0	1	39*	41
Cc1c(CCOC(=O)C23CC4(C)CC(C)(CC(C)(C4)C2)C3)sc[n+]1CC(=O)c1ccccc1	62*	x	x	6	-2	-73
CCN(CC)S(=O)(=O)c1cccc(NC(=O)c2ccc(-n3nc(C)cc3C)cc2)c1	67*	0	x	x	-2	-23
Cc1cc(C(=O)NN=Cc2c(C)[nH]c3ccccc23)c(C)o1	x	3	-2	-7	5	-21
CO[C@H]1CN(C)C(=O)c2ccc(NC(=O)C3CC3)cc2OC[C@H](C)N(C(=O)NC(C)C)C[C@@H]1C	x	0	-1	2	x	x
Cc1ccc(C(c2nc3ccccc3[nH]2)n2c(-c3ccccc3)nc3ccccc32)cc1 (centres undefined)	58*	-8	70*	x	-1	x
COc1ccc2c(c1)CCc1c(C(=O)NC3CCCCC3)noc1-2	-179	2	-5	x	x	91*
O=C(C[C@@H]1CC[C@H]2[C@@H](COC[C@@H](O)CN2S(=O)(=O)c2ccc(Cl)cc2)O1)N[C@@H]1CCN(Cc2ccccc2)C1	x	-1	0	-1	x	x
CCCC#Cc1cnc2c(c1)C(=O)N([C@H](C)CO)C[C@H](C)[C@@H](CN(C)C(=O)Cc1ccccc1)O2	0[16.7 µM]	-9	0	-2	x	x
C[C@@H]1CN([C@H](C)CO)S(=O)(=O)c2ccc(-c3cccc(F)c3)cc2O[C@@H]1CN(C)C(=O)C1CC1	-2[16.7 µM]	6	-2	x	x	x
Cc1nc(-c2ccccn2)sc1C(=O)Nc1ccc(F)cc1F	-28	-5	58*	x	x	x
CCc1cc2c(=O)c(-c3cnn(-c4ccccc4)c3)coc2c(CN2CCOCC2)c1O	44	-2	54*	x	-1	34
COC(=O)N(C)C[C@H]1OCc2cn(nn2)CCCC(=O)N([C@@H](C)CO)C[C@@H]1C	-16	84*!	-5	-5	2	x
CN(C)C(=O)c1ccc(-c2ccc3c(c2)[C@H]2[C@H](CCN2C(=O)C2CCCC2)[C@H](CO)N3C)cc1	x	x	x	3	x	x
CO[C@@H]1CN(C)C(=O)c2ccc(NC(=O)C3CC3)cc2OC[C@H](C)N(Cc2ccc(F)cc2)C[C@H]1C	x	86*	11	3	x	x
C[C@@H]1CCCCO[C@H](CN(C)CC2CC2)[C@H](C)CN([C@@H](C)CO)C(=O)c2cc(NC(=O)NC3CCCCC3)ccc2O1	0[16.7 µM]	4	0	2	x	x
O=C(C[C@H]1CC[C@H]2[C@@H](COC[C@@H](O)CN2Cc2ccc(Oc3ccccc3)cc2)O1)N1CCOCC1	x	-4	5	-2	x	x
SMILES	HIV Env fusion	Cneo AK release	esBAF inh	ERAP1 inh	Wnt bcat act	MITF act
C[C@@H]1CN([C@@H](C)CO)C(=O)c2cc(-c3ccc(F)cc3)cnc2O[C@@H]1CN(C)CC1CCCCC1	-10[16.7 µM]	5	-5	-15	x	x
Cc1ccc(S(=O)(=O)N(C)C[C@H]2Oc3ccc(NC(=O)Nc4c(C)noc4C)cc3C(=O)N([C@@H](C)CO)C[C@H]2C)cc1	9[16.7 µM]	0	-6	-5	x	x
O=C(O)CC(Sc1n[nH]c(=S)s1)C(=O)O (centres undefined)	1	-3	-1	34*	-1	-12
COC(=O)c1sccc1-c1ccc(C(=O)Nc2ccccc2)o1	-110	-14	74*	x	x	76
CCOC(=O)C(CCC(C)=O)C(=O)c1ccccc1 (centres undefined)	-1	-3	-3	-2	-1	-3
Cc1ccccc1C(=O)Oc1ccc2ccc(O)cc2c1	-96	-3	62*	0	-2	x
CC(=O)Nc1ccc(NC(=O)c2cccc(S(=O)(=O)N3CCCCCC3)c2)cc1	15	-1	4	-2	-9	19
CC1=CC2(CO)C(=O)[C@]3(CO3)[C@H]1[C@H]1[C@]2(C)C=C(CO)C(=O)[C@]12CO2	1[16.7 µM]	-27	x	-3	x	x
O=C([C@@H]1[C@@H](CO)[C@@H]2Cn3c(cccc3=O)[C@H]1N2Cc1cccc(Cl)c1)N1CCOCC1	2[16.7 µM]	98*	-3	-3	x	x
CCC(=O)Nc1ccc2c(c1)ncn2-c1ccc(C)cc1	-20	-6	49*	-4	-4	80
CC1CCN(C(=O)c2ncn3c2C(=O)NC[C@@H]3C)CC1	101*	x	x	-4	0	x
O=C(Cc1ccccc1)N1CC[C@H]2[C@H](CO)Nc3ccc(-c4ccccc4)cc3[C@H]21	x	2	-1	2	x	x
CCC(=O)Nc1cc(=O)[nH]c2nc(-c3ccc(Cl)cc3)nn12	-12	-7	1	-7	39*	4
CS(=O)(=O)Nc1ccc2c(c1)[C@@H]1C[C@H](CC(=O)N3CCc4ccccc4C3)O[C@@H](CO)[C@@H]1O2	-7[16.7 µM]	-4	0	0	x	x
COc1cccc(NC(=O)Nc2ccc3c(c2)C(=O)N(C)[C@@H]2CC[C@@H](CC(=O)O)O[C@H]2CO3)c1	19[16.7 µM]	-1	-3	x	x	x
O=C(Nc1ccc(F)cc1F)c1csc(-c2ccncc2)n1	-4	x	x	-2	21	3
NC1=NC(=O)/C(=C/C=C/c2cccs2)S1	-34	x	x	-1	36*	38

Screens: PubChem BioAssay, Broad Institute
